# Assay results as given in ChEMBL document CHEMBL1806372, “Cytotoxic ring A-modified steroid analogues derived from Grundmann's ketone” (Eur J Med Chem, 2011).
# Calls of active or inactive are those of the source. The calls are words filed in the database; no cut-off is given here.
# Legend:
# HL-60 = test: Cytotoxicity against human HL60 cells after 24 hrs by MTT assay; format: functional, cell-based; conditions: HL-60, 24 h
# Method in brief: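 HL-60 cells kept in RPMI 1640 with 10% FBS, no antibiotics, 37 °C, humidified 5% CO2. Cells (9 × 10^5 cells/mL) exposed to compound in 96-well plates for 24 h at 37 °C. MTT in PBS (5 mg/mL) added for 2 h, then DMSO, shaken 1 h and read photometrically. IC50 determined; cisplatin reference.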
# Escherichia coli = test: Antibacterial activity against Escherichia coli assessed as zone of inhibition at 5 uL and 32 degC after 36 hrs by disk diffusion method; format: functional
# Method in brief: (§1)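 Disc diffusion on AC agar, each strain spread evenly over the medium; test compounds given as 1% (w/v) DMSO solutions. Plates covered and incubated 36 h at 32 °C, then the diameter of the zone of inhibited growth measured in mm. Tetracycline served as antibacterial reference.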
# Burkholderia gladioli = test: (§2) Antibacterial activity against Pseudomonas antimicrobica assessed as zone of inhibition at 5 uL and 32 degC after 36 hrs by disk diffusion method; format: functional; method in brief: as §1
# Staphylococcus equorum = test: Antibacterial activity against Staphylococcus equorum assessed as zone of inhibition at 5 uL and 32 degC after 36 hrs at by disk diffusion method; format: functional; method in brief: as §1
# Streptococcus entericus = test: Antibacterial activity against Streptococcus entericus assessed as zone of inhibition at 5 uL and 32 degC after 36 hrs by disk diffusion method; format: functional; method in brief: as §1
# Yarrowia lipolytica = test: Antifungal activity against Yarrowia lipolytica assessed as zone of inhibition at 5 uL and 28 degC after 36 hrs by disk diffusion method; format: functional
# Method in brief: (§3)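 Agar disc diffusion with the test compound applied as a 1% (w/v) DMSO solution. Yeasts were grown on AC agar and Aspergillus niger on potato dextrose broth agar, each strain spread evenly. Plates were covered and kept 36 h at 28 °C, and the inhibition zone diameter was read in mm. Clotrimazole served as reference.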
# Nakaseomyces glabratus = test: Antifungal activity against Candida glabrata assessed as zone of inhibition at 5 uL and 28 degC after 36 hrs by disk diffusion method; format: functional; method in brief: as §3
# Aspergillus niger = test: Antifungal activity against Aspergillus niger assessed as zone of inhibition at 5 uL and 28 degC after 36 hrs by disk diffusion method; format: functional; method in brief: as §3
# [1] = Antifungal activity against Hyphopichia burtonii assessed as zone of inhibition at 5 uL and 28 degC after 36 hrs by disk diffusion method; format: functional; method in brief: as §3
# [2] = as §2; format: functional, Burkholderia gladioli; method in brief: as §1
SMILES,IC50 (HL-60) [µM],diameter of the inhibition zone (DIZ) (Escherichia coli),diameter of the inhibition zone (DIZ) (Burkholderia gladioli),diameter of the inhibition zone (DIZ) (Staphylococcus equorum),diameter of the inhibition zone (DIZ) (Streptococcus entericus),diameter of the inhibition zone (DIZ) (Yarrowia lipolytica),diameter of the inhibition zone (DIZ) (Nakaseomyces glabratus),diameter of the inhibition zone (DIZ) (Aspergillus niger),diameter of the inhibition zone (DIZ) [1],diameter of the inhibition zone (DIZ) [2] [mm],inhibition zone (IZ) [1] [mm]
C=CC1=CCC[C@]2(C)[C@@H]([C@H](C)CCCC(C)C)CC[C@@H]12,> 100,inactive,inactive,10 mm,9 mm,inactive,inactive,inactive,inactive,–,–
CC(C)CCC[C@@H](C)[C@H]1CC[C@H]2C3=CC[C@@H]4C(=O)N(C)C(=O)[C@@H]4[C@@H]3CC[C@]12C,15,10 mm,–,inactive,10 mm,inactive,10 mm,inactive,–,7,14
CC(C)CCC[C@@H](C)[C@H]1CC[C@H]2C3=CCn4c(=O)n(C)c(=O)n4[C@@H]3CC[C@]12C,13,inactive,inactive,10 mm,inactive,inactive,inactive,inactive,inactive,–,–
CN(C)[C@@H]1C(O)=C(C(N)=O)C(=O)[C@@]2(O)C(O)=C3C(=O)c4c(O)cccc4[C@@](C)(O)[C@H]3C[C@@H]12 [TETRACYCLINE],–,30 mm,–,30 mm,22 mm,–,–,–,–,25,–
CC(C)CCC[C@@H](C)[C@H]1CC[C@H]2C(C#CCCO)=CCC[C@]12C,38,10 mm,–,6 mm,14 mm,inactive,10 mm,inactive,–,11,11
CC(C)CCC[C@@H](C)[C@H]1CC[C@H]2C(/C=C/CN3C(=O)C=CC3=O)=CCC[C@]12C,32,9 mm,–,11 mm,15 mm,inactive,7 mm,inactive,–,10,8
CC(C)CCC[C@@H](C)[C@H]1CC[C@H]2C3=CC[C@@H]4C(=O)OC(=O)[C@@H]4[C@@H]3CC[C@]12C,30,7 mm,–,inactive,12 mm,inactive,8 mm,inactive,–,10,10
CC(C)CCC[C@@H](C)[C@H]1CC[C@H]2C(C#CCCN3C(=O)C=CC3=O)=CCC[C@]12C,46,15 mm,–,11 mm,15 mm,inactive,10 mm,inactive,–,13,12
